# Results collected from several papers.
# Protocols differ between the studies behind these lines.
# Target: Muscarinic acetylcholine receptor M1 (CHRM1, Homo sapiens, UniProt P11229)
# Concentration: 10 µM
# Sequence (P11229 1-460, as in one of the studies): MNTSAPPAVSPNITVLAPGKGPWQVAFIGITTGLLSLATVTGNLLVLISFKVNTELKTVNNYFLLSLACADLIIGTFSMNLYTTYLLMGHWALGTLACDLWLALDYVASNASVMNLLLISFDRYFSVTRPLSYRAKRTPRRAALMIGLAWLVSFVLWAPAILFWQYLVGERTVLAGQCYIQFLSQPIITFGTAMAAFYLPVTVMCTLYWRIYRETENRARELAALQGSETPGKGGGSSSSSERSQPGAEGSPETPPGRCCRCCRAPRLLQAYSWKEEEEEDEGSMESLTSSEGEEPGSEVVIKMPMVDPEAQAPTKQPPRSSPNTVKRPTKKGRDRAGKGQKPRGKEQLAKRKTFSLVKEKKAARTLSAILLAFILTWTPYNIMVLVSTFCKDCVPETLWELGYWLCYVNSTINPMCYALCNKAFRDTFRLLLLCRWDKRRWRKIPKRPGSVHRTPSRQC
Structure (SMILES),assay,inhibition [%]
O=C(Nc1ccc(S(=O)(=O)N2CCC(Cl)CC2)cc1)c1ccc([N+](=O)[O-])o1,"ligand displacement, radioligand",2
O=C(c1ccc(Cl)cc1)N(Cc1ccccc1)C1CCCCC1,cell-free assay,-25.8
O=C1N=C(N2CCCCN2)S/C1=C\c1ccc(F)cc1O,"ligand displacement, radioligand",< 10
CCN(CC)c1ccc(C2Nc3ccc(C(=O)c4ccccc4)cc3NC3=C2C(=O)CC(C)(C)C3)cc1 (centres unmarked),"ligand displacement, radioligand",-4
N#Cc1cc(Cn2c(N3CCCC3)nc3ccccc32)ccc1F,ligand displacement,-15.5
Oc1cccc(Nc2nc(-c3ccc(F)cc3F)cs2)c1,cell-free assay,-66
CCN(Cc1ccccc1C(F)(F)F)C(=O)C1CCN(S(=O)(=O)c2ccc3[nH]ncc3c2)CC1,"ligand displacement, radioligand",1
CCCNc1nc2ccccc2n1Cc1ccc(Cl)cc1,ligand displacement,-16.1
